According to ChEMBL document CHEMBL1135663, “Probing opioid receptor interactions with azacycloalkane amino acids. Synthesis of a potent and selective ORL1 antagonist” (J Med Chem, 2002):
Several values for one entry are separate records, joined by “and”; a condition that tells them apart may be missing. Identical values can stand only once.

Assays:
[1] = target: Delta-type opioid receptor (Homo sapiens, UniProt P41143); assay: Binding affinity for opioid receptor type, human Opioid receptor delta 1 expressed in membrane homogenates of COS-1 or CHO cells; format: cell-based
Nociceptin receptor [2] = target: T1, Nociceptin receptor (Homo sapiens, UniProt P41146); assay: Binding affinity for opioid receptor like type, human Opioid receptor like 1 expressed in membrane homogenates of COS-1 or CHO cells; format: cell-based
Mu-type opioid receptor [3] = target: T2, Mu-type opioid receptor (Homo sapiens, UniProt P35372); assay: Binding affinity for opioid receptor type, human Opioid receptor mu 1 expressed in membrane homogenates of COS-1 or CHO cells; format: cell-based
[4] = target: T3, Kappa-type opioid receptor (Homo sapiens, UniProt P41145); assay: Binding affinity for opioid receptor type, human Opioid receptor kappa 1 expressed in membrane homogenates of COS-1 or CHO cells; format: cell-based
[5] = target: T3, Kappa-type opioid receptor; assay: Stimulation of [35S]GTP-gamma-S, binding using COS-human Opioid receptor kappa 1 membranes; format: functional
Procedure, shortened: (§1)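 Agonist-stimulated [35S]GTPγS binding to 5 μg membranes from COS cells transiently expressing human KOR or MOR. Incubation was 1 h at 30 °C with 0.2 nM [35S]GTPγS, GDP and increasing ligand concentrations, giving concentration–response data. Mean ± SEM of at least two separate experiments, each in triplicate.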

Mu-type opioid receptor [6] = target: T2, Mu-type opioid receptor; assay: Stimulation of [35S]GTP-gamma-S, binding using COS-human Opioid receptor mu 1 membranes; format: functional; procedure, shortened: as §1
[7] = target: T3, Kappa-type opioid receptor; assay: Maximal activation of [35S]GTP-gamma-S, binding using COS-human Opioid receptor kappa 1 membranes; format: functional
Procedure, shortened: (§2)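 Membranes (5 μg) from COS cells transiently transfected with human KOR or MOR, incubated 1 h at 30 °C with 0.2 nM [35S]GTPγS, GDP and increasing ligand concentrations. Maximal activation is given as percentage of basal [35S]GTPγS binding. Mean ± SEM of at least two separate experiments, each in triplicate.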

Mu-type opioid receptor [8] = target: T2, Mu-type opioid receptor; assay: Maximal activation of [35S]GTP-gamma-S, binding using COS-human Opioid receptor mu 1 membranes; format: functional; procedure, shortened: as §2
Nociceptin receptor [9] = target: T1, Nociceptin receptor

T3 sequence (P41145 whole entry): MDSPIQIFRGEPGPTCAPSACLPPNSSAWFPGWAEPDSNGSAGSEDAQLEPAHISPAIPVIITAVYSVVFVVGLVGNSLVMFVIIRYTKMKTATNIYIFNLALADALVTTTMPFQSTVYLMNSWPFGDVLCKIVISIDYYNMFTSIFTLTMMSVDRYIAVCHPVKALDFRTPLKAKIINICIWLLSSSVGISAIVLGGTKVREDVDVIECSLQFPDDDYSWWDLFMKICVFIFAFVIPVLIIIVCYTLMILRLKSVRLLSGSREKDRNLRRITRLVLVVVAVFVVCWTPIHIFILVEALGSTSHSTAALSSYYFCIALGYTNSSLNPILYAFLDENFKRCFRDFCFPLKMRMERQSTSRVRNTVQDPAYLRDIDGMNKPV
T1 sequence (P41146 whole entry): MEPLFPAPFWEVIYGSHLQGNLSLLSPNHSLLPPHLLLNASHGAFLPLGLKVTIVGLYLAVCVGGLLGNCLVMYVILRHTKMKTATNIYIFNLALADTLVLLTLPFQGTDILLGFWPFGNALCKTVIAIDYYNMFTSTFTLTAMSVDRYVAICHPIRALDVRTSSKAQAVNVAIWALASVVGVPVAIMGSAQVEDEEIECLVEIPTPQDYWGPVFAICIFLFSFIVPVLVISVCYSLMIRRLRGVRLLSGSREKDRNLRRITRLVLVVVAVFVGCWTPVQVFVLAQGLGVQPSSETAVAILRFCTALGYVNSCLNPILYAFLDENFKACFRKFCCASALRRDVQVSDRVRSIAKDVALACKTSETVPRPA
Chain of Delta-type opioid receptor (P41143 whole entry): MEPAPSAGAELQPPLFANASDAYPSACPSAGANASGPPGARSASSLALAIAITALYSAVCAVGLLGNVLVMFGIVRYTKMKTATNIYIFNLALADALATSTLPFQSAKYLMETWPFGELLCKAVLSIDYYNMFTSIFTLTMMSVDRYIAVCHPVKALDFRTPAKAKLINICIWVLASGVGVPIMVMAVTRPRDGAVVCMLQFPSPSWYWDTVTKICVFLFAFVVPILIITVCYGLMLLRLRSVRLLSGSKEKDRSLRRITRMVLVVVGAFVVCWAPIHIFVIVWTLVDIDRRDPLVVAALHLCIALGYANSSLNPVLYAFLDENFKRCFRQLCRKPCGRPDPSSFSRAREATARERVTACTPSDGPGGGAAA
T2 sequence (P35372 whole entry): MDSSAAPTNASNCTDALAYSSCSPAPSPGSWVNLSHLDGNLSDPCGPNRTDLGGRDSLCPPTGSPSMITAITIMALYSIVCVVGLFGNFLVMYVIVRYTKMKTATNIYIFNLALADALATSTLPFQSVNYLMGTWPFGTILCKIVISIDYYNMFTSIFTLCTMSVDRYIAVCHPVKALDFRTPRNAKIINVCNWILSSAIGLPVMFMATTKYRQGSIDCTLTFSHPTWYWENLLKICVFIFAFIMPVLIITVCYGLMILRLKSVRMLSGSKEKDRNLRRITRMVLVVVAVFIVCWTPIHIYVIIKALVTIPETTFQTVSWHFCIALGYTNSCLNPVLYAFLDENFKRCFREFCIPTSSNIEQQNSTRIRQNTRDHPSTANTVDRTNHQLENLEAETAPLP

Structure (SMILES) | Ki [1] | Ki (Nociceptin receptor [2]) | Ki (Mu-type opioid receptor [3]) | Ki [4] | Ki ([1]; cos-1) | Ki (Nociceptin receptor [2]; cos-1) | EC50 [5] | Ki (Mu-type opioid receptor [3]; cos-1) | EC50 (Mu-type opioid receptor [6]) | Ki ([4]; cos-1) | Activity [7] | Activity (Mu-type opioid receptor [8]) | Ke (Nociceptin receptor [9])
CC(=O)N[C@@H](CCCN=C(N)N)C(=O)N[C@H](CC1CCCCC1)C(=O)N[C@@H](Cc1ccccc1)C(=O)N1[C@H](C(=O)N[C@H](CCCN=C(N)N)C(=O)N[C@H](Cc2ccc(Cl)cc2)C(N)=O)CC[C@@H]1C(C)(C)C | 2.34 µM | 1.7 µM | 0.368 µM | 0.282 µM |  |  |  |  |  |  |  |  | 
CC(=O)N[C@@H](CCCNC(=N)N)C(=O)N[C@H](CC1CCCCC1)C(=O)N[C@H]1CC[C@H]2CC[C@@H](C(=O)N[C@H](CCCNC(=N)N)C(=O)N[C@H](Cc3ccc(Cl)cc3)C(N)=O)N2C1=O |  |  |  |  | 5.2 µM | 0.044 µM | > 1 µM | 0.075 µM | 1.4 µM | 0.19 µM |  |  | 
CC(=O)N[C@@H](CCCN=C(N)N)C(=O)N[C@H](CC1CCCCC1)C(=O)N[C@H]1C[C@H]2CCC[C@@H](C(=O)N[C@H](CCCN=C(N)N)C(=O)N[C@H](Cc3ccc(Cl)cc3)C(N)=O)N2C1=O |  |  |  |  | 10.9 µM | 2.13 µM |  | 2.7 µM |  | 1.08 µM |  |  | 
CC(=O)N[C@@H](CCCN=C(N)N)C(=O)NC(CC1CCCCC1)C(=O)NC1CC[C@H]2CCC[C@@H](C(=O)N[C@H](CCCN=C(N)N)C(=O)NC(Cc3ccc(Cl)cc3)C(N)=O)N2C1=O (stereo in doubt) | 7.05 µM | 0.035 µM | 0.496 µM | 0.441 µM |  |  | > 1 µM |  | 2.8 µM |  | 117% | 141% | 
CC(=O)N[C@@H](CCCN=C(N)N)C(=O)NC(CC1CCCCC1)C(=O)N[C@H]1CC[C@@H]2SC[C@H](C(=O)N[C@H](CCCN=C(N)N)C(=O)NC(Cc3ccc(Cl)cc3)C(N)=O)N2C1=O (stereo in doubt) |  |  |  |  | 0.222 µM | 0.034 µM |  | 0.053 µM |  | 0.078 µM |  |  | 40 nM
CC(=O)N[C@@H](CCCN=C(N)N)C(=O)NC(CC1CCCCC1)C(=O)N[C@H]1CC[C@H]2SC[C@@H](C(=O)N[C@H](CCCN=C(N)N)C(=O)NC(Cc3ccc(Cl)cc3)C(N)=O)N2C1=O (stereo in doubt) |  |  |  |  |  |  |  |  |  |  | 122% and 120% | 207% | 400 nM
